This is a sample that favours compounds with a hit; in the whole collection about 8.7% have one here.
PTK2B oligo ant: blocks oligomerization of human Pyk2 in cells. Q293 cells, Pyk2 FERM NanoBiT luminescence; hits give low values. z-score (the deposit names both 25 µM and 10 µM). 0.83% of 99,000 active. AID 1347419;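 active = Z-score of -3 or lower, scaled per plate to the spread of control and sample wells; inactive = z-score above -3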;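 also: negative z-score means lost luminescence so less FERM oligomerization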
Target sequence (Q14289 whole entry, looked up): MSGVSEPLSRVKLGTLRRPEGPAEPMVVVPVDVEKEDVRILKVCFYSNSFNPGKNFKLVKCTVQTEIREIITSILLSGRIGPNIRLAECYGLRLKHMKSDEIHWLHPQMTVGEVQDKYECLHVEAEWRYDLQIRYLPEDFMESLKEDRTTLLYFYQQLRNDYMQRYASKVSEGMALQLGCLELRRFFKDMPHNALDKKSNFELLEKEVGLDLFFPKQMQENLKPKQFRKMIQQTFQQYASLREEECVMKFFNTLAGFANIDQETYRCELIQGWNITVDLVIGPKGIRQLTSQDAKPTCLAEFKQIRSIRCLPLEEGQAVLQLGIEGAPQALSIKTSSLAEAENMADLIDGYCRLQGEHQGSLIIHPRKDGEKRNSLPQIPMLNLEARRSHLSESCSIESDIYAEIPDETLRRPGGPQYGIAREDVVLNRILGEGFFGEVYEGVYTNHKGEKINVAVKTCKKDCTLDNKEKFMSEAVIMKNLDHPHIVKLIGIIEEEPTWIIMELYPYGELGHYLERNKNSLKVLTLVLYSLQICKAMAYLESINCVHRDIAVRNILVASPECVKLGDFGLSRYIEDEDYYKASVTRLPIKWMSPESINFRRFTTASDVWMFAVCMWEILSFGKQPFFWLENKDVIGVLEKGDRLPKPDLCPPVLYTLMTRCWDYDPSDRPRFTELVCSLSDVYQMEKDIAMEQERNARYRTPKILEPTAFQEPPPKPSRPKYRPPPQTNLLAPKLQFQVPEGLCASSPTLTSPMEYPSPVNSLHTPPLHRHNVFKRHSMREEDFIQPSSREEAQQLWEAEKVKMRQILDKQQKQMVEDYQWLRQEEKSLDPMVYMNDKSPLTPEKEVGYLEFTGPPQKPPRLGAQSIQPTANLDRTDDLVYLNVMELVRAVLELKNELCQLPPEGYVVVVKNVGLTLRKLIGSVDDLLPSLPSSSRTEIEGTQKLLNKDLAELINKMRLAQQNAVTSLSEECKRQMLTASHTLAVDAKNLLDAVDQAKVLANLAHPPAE
Cav32 inh: blocks human Cav3.2 T-type calcium channel; O95180; Cav3.2-expressing cells, Fluo-4 calcium fluorescence FDSS; hits give low values; B-score at 10 µM; 4% of 100,000 active; AID 449739;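 active = single-dose well whose peak fluorescence ratio is a statistical outlier from its plate by either plate-standardised score or position-corrected B-score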
PostGolgi ctrl: yeast control strain growth, post-Golgi counter-screen; AID 738; efflux-deficient yeast background strain, growth absorbance A615, 16 h; 5% of 98,000 active; inhibition, % at 10 µM
Ecoli tolC: E. coli tolC mutant growth inhibition; E. coli BW25113 tolC mutant growth, OD615; growth inhibition, % at 10 µM (by protocol); 2.2% of 65,000 active;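 active = growth inhibition at or above a cutoff equal to the mean over every tested compound plus 3 SD, cut at about 60% in these data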;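 also: growth measured after 20 h incubation at 37 °C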
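Assay system: tolC-deleted E. coli BW25113. Medium: kanamycin-containing LB broth (50 µg/mL). Dosing: 10 µM final, single dose. Timing: bacterial growth with compound for 20 h at 37 °C. Detection: A615 absorbance measurement. Read-out basis: growth inhibition in percent.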
Ecoli WT expand: E. coli BW25113 growth inhibition, expanded screen; AID 710; growth inhibition, % at 100 µM; 0.15% of 98,000 active; OD600 absorbance;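 active = growth inhibition above about 50% at one test dose, limit read from the data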;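 also: growth measured after 20 h incubation at 37 °C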
PostGolgi yeast: growth inhibition of a yeast mutant, post-Golgi transport screen; inhibition, % at 10 µM; 0.9% of 98,000 active; post-Golgi transport phenotypic cell assay;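 also: yeast cells grown in 1536-well plates; yeast grown about 18 h at 30C before absorbance read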
* marks the source's active call; other numbers are inactive results; nt = no result given. Rule as the data show it, unless noted: active = inhibition above about 30%; inactive = the rest.

SMILES | PTK2B oligo ant | Cav32 inh | PostGolgi ctrl | Ecoli tolC | Ecoli WT expand | PostGolgi yeast
CC(C)CCNC(=O)c1ccc2c(c1)ncn2C1CCCCC1 | -0.37 | 0.797 | -4.0 | nt | 3.0 | -0.8
CCOC(=O)c1ccc(NC(=O)CCc2nc(-c3ccccc3)no2)cc1 | -0.23 | -2.47 | 9.4 | 52.6 | 2.0 | 2.4
CCc1cccc(NC(=O)CSC2=NS(=O)(=O)c3ccccc32)c1 | nt | -5.43* | 2.6 | nt | -5.0 | -6.6
C=CCc1ccc(OCCOCCN(C)C)c(OC)c1 | 0.33 | 0.903 | 1.1 | nt | 2.0 | 1.1
CCn1c(SCC(=O)Nc2ccc3c(c2)oc2ccccc23)nnc1-c1ccc(N)cc1 | -2.01 | 0.483 | 17.9 | nt | -5.0 | 41.8*
COc1ccc(Cn2c(CCC(=O)Nc3ccc(C)c(C)c3)nc3cccnc32)cc1 | -1.05 | -3.47* | 18.3 | nt | -8.0 | -8.7
Fc1ccc(Nc2nc(Oc3ccccc3F)nc(N3CCCC3)n2)cc1 | -1.37 | 0.313 | 11.3 | nt | -4.0 | -4.1
COc1ccc(C(C)(C)C)cc1NC(=O)Nc1ccc2c(c1)OCO2 | -0.97 | nt | 71.2* | 65.0* | -4.0 | 5.2
O=c1oc2cc(O)ccc2c2c1CCCC2 | 1.98 | 0.47 | 10.2 | 26.2 | 11.0 | -5.5
Cc1cc(C)c2cc(CN(Cc3ccco3)C(=O)NCc3ccccc3)c(=O)[nH]c2c1 | 0.99 | -7.1* | 22.0 | 7.1 | -2.0 | 4.8
O=C(OCc1cnc(Cl)s1)c1ccccc1Cl | 0.51 | -1.14 | 9.6 | nt | 5.0 | -3.8
Cc1cccc(NC(=O)c2cc(NC(=O)C3CCCCC3C(=O)O)ccc2N2CCCCC2)c1 (configuration not stated) | -1.69 | -4.03* | 23.1 | 76.5* | -1.0 | -0.6
Fc1ccc(CN(Cc2ccccc2)C(c2cccs2)c2nnnn2C2CCCCC2)cc1 (configuration not stated) | -0.01 | 0.0759 | 4.7 | nt | -1.0 | -4.8
CCC(=O)N1CCN(c2ccccc2NC(=O)COc2cc(C)ccc2C(C)C)CC1 | -2.71 | -7.05* | 22.2 | 25.0 | -19.0 | -5.2
Cc1ccccc1-c1nc(CS(=O)(=O)CC(=O)N(C)C2CCCCC2)c(C)o1 | nt | -7.3* | 19.9 | 35.5 | -4.0 | -4.0
CCCC(=O)O[C@@H]1C[C@@H](C)N(C(=O)c2ccccc2)c2ccc(C)cc21 | -1.98 | -4.06* | 8.9 | nt | 2.0 | 4.4
Cc1cc(S(=O)(=O)Nc2ccc3ccccc3c2)c(C)s1 | -2.87 | -3.61 | 78.2* | nt | -8.0 | -10.6
C/C(=N\Nc1ccc([N+](=O)[O-])cc1[N+](=O)[O-])C(C)(C)C(C(=O)O)C(=O)O | 0.18 | nt | nt | nt | nt | nt
O=C1C2C3C=CC(C3=C(c3ccccc3)c3ccccc3)C2C(=O)N1CCO (configuration not stated) | -0.69 | -1.03 | 6.0 | nt | -2.0 | 5.3
Cn1ccnc1SCC(=O)Nc1cc(C(F)(F)F)ccc1N1CCOCC1 | -0.17 | -0.0561 | 5.8 | nt | -1.0 | -3.5
COc1ccc2c(c1)c(C(C)=O)c(C)n2-c1ccccc1 | 0.02 | -1.21 | 22.4 | nt | 1.0 | 0.5
C=C1CCN([C@@H](Cc2ccccc2)C(=O)NCCCc2ccccc2)S(=O)(=O)c2ccccc21 | nt | -4.47* | nt | nt | nt | nt
Cc1cc2oc(=O)cc(CN3CCC(C)CC3)c2cc1Cl | 0.63 | -9.86* | 4.4 | 10.6 | 3.0 | 15.0
Cc1nc(N2CCN(C(c3ccccc3)c3ccccc3)CC2)nc2c1C(=O)CCC2 | nt | nt | nt | -13.0 | nt | nt
COc1ccc(N2CCN(c3oc(COc4ccc(Cl)cc4)nc3C#N)CC2)cc1 | 0.14 | -6.14* | 5.9 | 10.5 | -17.0 | -2.1
SMILES | PTK2B oligo ant | Cav32 inh | PostGolgi ctrl | Ecoli tolC | Ecoli WT expand | PostGolgi yeast
Cc1cccc(NC(=O)c2ccccc2C(=O)O)c1 | -0.77 | 0.0677 | 0.9 | -1.2 | 1.0 | -1.6
CCOC(=O)c1c(NC(C)=O)sc2c1CCC(C=O)=C2Sc1ccccc1 | -3.51* | 0.939 | 2.8 | nt | 5.0 | -2.9
CC1(C)CC(C#N)(N2CCOCC2)CCO1 (configuration not stated) | -0.8 | 0.234 | -12.1 | -6.7 | -1.0 | 10.8
CCN1CCCC1CN(Cc1cc2cc(C)ccc2[nH]c1=O)C(=O)Nc1ccccc1OC (configuration not stated) | -0.26 | 0.769 | 33.9* | -12.1 | 6.0 | 6.9
O=C1CC(C(=O)Nc2ccc(F)c(Cl)c2)N=C(N2CCCCC2)N1 (configuration not stated) | 0.97 | 0.424 | 12.6 | nt | -2.0 | 7.2
Cc1nn(Cc2ccccc2)c(N)c1-c1ccccc1 | -0.99 | 0.161 | 2.9 | -3.3 | 9.0 | 34.3*
Cc1cc(C)cc(NC(=S)NCc2cccn2C)c1 | 0.34 | 0.576 | 9.3 | nt | 4.0 | -14.7
Cc1cc(N2CCN(C(c3ccccc3)c3ccccc3)CC2)n2ncnc2n1 | -0.87 | -2.67 | 23.7 | 82.1* | 1.0 | 3.4
O=C(NNC(=O)C1CCN(S(=O)(=O)c2ccc(Cl)cc2)CC1)c1ccccc1 | 0.1 | nt | nt | nt | nt | nt
COc1ccnc(NCc2ccc(Cl)cc2)c1C#N | -3.56* | -0.055 | 13.4 | nt | -8.0 | 6.9
COc1ccc(-n2c(C)c(C(C)=O)c3cc(O)ccc32)cc1 | -1.03 | -0.128 | 31.8* | 5.1 | -16.0 | -1.2
O=C(Nc1ccccc1N1CCCC1)c1ccco1 | 1.64 | -1.29 | 18.6 | -11.0 | 5.0 | 10.7
O=S(=O)(c1ccccc1)N1CCN(Cc2ccccc2C(F)(F)F)CC1 | -1.48 | -3.6 | 16.9 | 63.7* | -4.0 | 0.0
COc1cc(NS(=O)(=O)c2ccc(C)cc2)c2ncccc2c1 | -2.53 | -1.71 | 36.2* | 25.8 | -5.0 | -1.1
Cc1cc(NC(=O)c2cc(-c3ccc(C)s3)nc3ccccc23)no1 | nt | 0.0414 | 13.8 | nt | -4.0 | -10.0
CCOCCCn1c(=S)[nH]c2ncccc2c1=O | 0.52 | nt | 32.8* | 1.0 | -9.0 | 6.5
CCc1ccc(NC(=O)c2ccc3ncsc3c2)cc1 | nt | nt | 71.1* | nt | -6.0 | 13.8
Cc1ccc(C2NC(=O)c3c(sc4c3CCN(C)C4)N2)o1 (configuration not stated) | 1.23 | -0.0779 | -0.6 | -15.5 | -5.0 | 32.5*
CC(C)CCn1c(SCC(=O)N2CC(=O)Nc3ccccc32)nc2scc(-c3cccs3)c2c1=O | -0.65 | -1.01 | 7.2 | nt | -4.0 | 2.9
CC(=O)c1coc2ccc(OCCN3CCCCC3)cc12 | 0.25 | 0.241 | 2.8 | -17.3 | 3.0 | 6.3
Cc1ccc(Nc2nc(N)nc(CSc3nc4ccccc4s3)n2)cc1 | -2.87 | nt | 51.4* | nt | -1.0 | 1.8
O=C(Nc1cccc2ccccc12)c1ccc(Br)o1 | -0.02 | -0.911 | 0.6 | 14.9 | -2.0 | -11.0
Cc1cc([N+](=O)[O-])ccc1NC(=S)NC(=O)Cc1ccccc1 | 0.3 | -1.33 | 30.1* | nt | -7.0 | -8.0
COCc1cc(C)nc(N2CCN(c3ccccc3)CC2)c1C#N | 0.79 | -4.47* | nt | 28.8 | nt | nt
